We go through twelve molecules from ChEMBL document CHEMBL2321726, “Identification of selective inhibitors for human neuraminidase isoenzymes using C4,C7-modified 2-deoxy-2,3-didehydro-N-acetylneuraminic acid (DANA) analogues” (J Med Chem, 2013).

One test addresses Sialidase-1 (Homo sapiens, UniProt Q99519). Kind of test: Inhibition of human neuraminidase 1 using 4MU-NANA as substrate after 30 mins by fluorescence assay. Put shortly:
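NEU1 purified per earlier protocol as complex with β-galactosidase and cathepsin A. 0.1 M sodium acetate, pH 4.5. Inhibitor in 3-fold serial dilutions from 1 mM final, preincubated with enzyme 15 min at 37 °C. 4MU-NANA (50 μM final) added, 30 min at 37 °C. Four replicates; IC50 by nonlinear regression.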

A further test addresses Neuraminidase (Vibrio cholerae, UniProt Q5IB64). Description: Inhibition of Vibrio cholerae neuraminidase.
Test [1] deals with T1, Sialidase-3 (Homo sapiens, UniProt Q9UQ49).
T1 sequence (Q9UQ49 whole entry): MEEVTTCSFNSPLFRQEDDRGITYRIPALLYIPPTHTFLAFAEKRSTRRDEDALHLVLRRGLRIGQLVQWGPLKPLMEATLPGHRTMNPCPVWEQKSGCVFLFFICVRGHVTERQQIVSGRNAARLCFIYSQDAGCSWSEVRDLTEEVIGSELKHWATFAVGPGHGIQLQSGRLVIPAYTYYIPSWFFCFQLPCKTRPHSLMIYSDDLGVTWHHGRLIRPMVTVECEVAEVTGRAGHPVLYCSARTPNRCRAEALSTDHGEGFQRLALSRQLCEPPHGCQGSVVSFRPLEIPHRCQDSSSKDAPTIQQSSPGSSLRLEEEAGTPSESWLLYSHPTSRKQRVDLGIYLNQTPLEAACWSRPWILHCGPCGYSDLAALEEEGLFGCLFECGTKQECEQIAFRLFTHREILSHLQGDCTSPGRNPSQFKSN
Description: Inhibition of human neuraminidase 3 expressed in Escherichia coli using 4MU-NANA as substrate after 30 mins by fluorescence assay. Put shortly:
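Enzyme made in E. coli as N-terminal MBP fusion. 0.1 M sodium acetate pH 4.5. 3-fold serial inhibitor dilutions from 1 mM final, 15 min preincubation with enzyme at 37 °C, then 4MU-NANA 50 μM final for 30 min at 37 °C. Glycinate pH 10.7 stop, fluorescence 365/445 nm. Quadruplicate points; IC50 by nonlinear regression.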

The target of the next test is T2, Sialidase-4 (Homo sapiens, UniProt Q8WWR8).
T2 sequence (Q8WWR8 whole entry): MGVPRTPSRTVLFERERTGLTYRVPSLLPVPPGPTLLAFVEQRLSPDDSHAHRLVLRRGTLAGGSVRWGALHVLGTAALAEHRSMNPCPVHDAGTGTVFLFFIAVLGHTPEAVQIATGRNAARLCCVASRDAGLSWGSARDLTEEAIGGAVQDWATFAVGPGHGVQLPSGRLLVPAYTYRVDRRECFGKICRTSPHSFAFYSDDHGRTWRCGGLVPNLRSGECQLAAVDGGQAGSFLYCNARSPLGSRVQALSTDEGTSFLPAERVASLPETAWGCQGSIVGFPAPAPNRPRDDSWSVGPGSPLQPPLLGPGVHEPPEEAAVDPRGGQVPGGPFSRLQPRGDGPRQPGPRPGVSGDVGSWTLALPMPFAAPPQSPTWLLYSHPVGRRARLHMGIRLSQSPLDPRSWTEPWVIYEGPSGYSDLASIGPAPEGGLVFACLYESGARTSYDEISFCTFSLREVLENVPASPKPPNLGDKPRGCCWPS
Description: Inhibition of human neuraminidase 4 using 4MU-NANA as substrate after 30 mins by fluorescence assay. The essentials:
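GST-fusion enzyme, assayed in 0.1 M sodium acetate pH 4.5. Inhibitor diluted 3-fold serially from 1 mM final, incubated 15 min at 37 °C with enzyme, then 4MU-NANA (50 μM final) 30 min at 37 °C. Four replicates; IC50 from nonlinear regression.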

The target in test [2] is T1, Sialidase-3. Description: Inhibition of human neuraminidase 3 expressed in Escherichia coli using 4MU-NANA as substrate measured for every 30 seconds for 60 mins by fluorescence assay. The essentials: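 Product formation at 37 °C read every 30 s for 60 min (ex 365/em 445 nm). Initial linear rates; Lineweaver–Burk slopes plotted against inhibitor concentration and fitted for Ki.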

The structures appear in SMILES notation.

With `CC(=O)N[C@H]1[C@H](CNc2ccccc2)OC(C(=O)O)=C[C@@H]1N`, the IC50 on Sialidase-1 is over 1000 µM; at Neuraminidase, over 1000 µM; on Sialidase-3 [1] it was 540 µM; at Sialidase-4, over 1000 µM.

With `CC(=O)N[C@H]1[C@H](CNc2ccccc2)OC(C(=O)O)=C[C@@H]1O`, the IC50 at Sialidase-1 is over 1000 µM; on Neuraminidase, over 1000 µM; on Sialidase-3 [1], 370 µM; at Sialidase-4 it was over 1000 µM.

As for `CC(=O)N[C@H]1[C@H](CNCc2ccccc2)OC(C(=O)O)=C[C@@H]1O`, the IC50 against Sialidase-1 was over 1000 µM; against Neuraminidase it was 470 µM; at Sialidase-3 [1] it was over 1000 µM; at Sialidase-4, over 1000 µM.

In the case of `CC(=O)N[C@H]1[C@H](CNNCc2ccc(-c3ccccc3)cc2)OC(C(=O)O)=C[C@@H]1O`, the IC50 against Sialidase-1 is over 1000 µM; on Neuraminidase, over 1000 µM; on Sialidase-3 [1], 70 µM; against Sialidase-4 it was 200 µM.

In the case of `CC(=O)N[C@H]1[C@H]([C@H](O)[C@H](O)CO)OC(C(=O)O)=C[C@@H]1N=[N+]=[N-]`, the IC50 against Sialidase-1 came to 360 µM; against Neuraminidase, 540 µM; against Sialidase-3 [1] it was 54 µM; against Sialidase-4, 1000 µM.

For `CC(=O)N[C@@H]1[C@@H](N=[N+]=[N-])C=C(C(=O)O)O[C@H]1CNc1ccccc1`, the IC50 against Sialidase-1 was over 1000 µM; against Neuraminidase it was over 1000 µM; at Sialidase-3 [1] it was 440 µM; at Sialidase-4 it was 300 µM.

Consider `CC(=O)N[C@@H]1[C@@H](N=[N+]=[N-])C=C(C(=O)O)O[C@H]1CNc1ccc(-c2ccccc2)cc1`, for which the IC50 is over 1000 µM at Sialidase-1, over 1000 µM at Neuraminidase, 50 µM on Sialidase-3 [1] and 210 µM at Sialidase-4.

Take `CC(=O)N[C@@H]1[C@@H](N=[N+]=[N-])C=C(C(=O)O)O[C@H]1CNOCc1ccccc1`: the IC50 on Sialidase-1 was over 1000 µM; against Neuraminidase, 550 µM; against Sialidase-3 [1], 24 µM; against Sialidase-4 it was over 1000 µM. Besides, the affinity on Sialidase-3 [2], expressed as Ki, was 8 µM.

As for `CC(=O)N[C@@H]1[C@@H](N=[N+]=[N-])C=C(C(=O)O)O[C@H]1CN(Cc1ccccc1)OCc1ccccc1`, the IC50 on Sialidase-1 was over 1000 µM; on Neuraminidase, over 1000 µM; at Sialidase-3 [1], 24 µM; at Sialidase-4 it was 350 µM.

With `CC(=O)N[C@@H]1[C@@H](N=[N+]=[N-])C=C(C(=O)O)O[C@H]1CNNc1ccccc1`, the half-inhibitory concentration (IC50) at Sialidase-1 is over 1000 µM; against Neuraminidase it was over 1000 µM; against Sialidase-3 [1], 20 µM; on Sialidase-4, over 1000 µM. Besides, on Sialidase-3 [2], the Ki came to 11 µM.

Take `CC(=O)N[C@H]1[C@H]([C@H](O)[C@H](O)CO)OC(C(=O)O)=C[C@@H]1N`: the IC50 at Sialidase-1 was over 1000 µM; on Neuraminidase, over 1000 µM; against Sialidase-3 [1] it was 180 µM; on Sialidase-4, 720 µM.

For the molecule `CC(=O)N[C@H]1[C@H]([C@H](O)[C@H](O)CO)OC(C(=O)O)=C[C@@H]1O` [NEU5AC2EN], the IC50 came out at 170 µM at Neuraminidase and 6.3 µM against Sialidase-3 [1]. Besides, the Ki at Sialidase-3 [2] amounted to 2.2 µM.

What is called IC50 is the concentration that gives 50% inhibition. A higher IC50 goes with weaker potency in that assay. As usually defined, the Ki is a dissociation constant, usually derived from enzyme kinetics or from competition with a known ligand. Low values mean higher affinity, high ones lower affinity.
